LMPTP inh = LMPTP phosphatase inhibitors, primary screen, biochemical, fluorescence intensity, uHTS | Low molecular weight phosphotyrosine protein phosphatase (Homo sapiens), P24666 | recombinant LMPTP-A, OMFP fluorogenic substrate | inhibition, % at 20 µM | hit rate 0.22% among 360,000 | AID 651560, 2012;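 active means compounds that cut the enzyme signal by at least half of the control window in the single-dose screen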
Target sequence (P24666 whole entry, looked up): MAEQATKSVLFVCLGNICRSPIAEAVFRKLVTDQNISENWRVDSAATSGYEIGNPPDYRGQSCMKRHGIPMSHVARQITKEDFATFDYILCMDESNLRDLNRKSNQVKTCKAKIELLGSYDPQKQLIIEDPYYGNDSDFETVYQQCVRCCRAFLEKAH
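test system = LMPTP-A | amount = 0.625 nM LMPTP-A final | reagent = fluorogenic phosphatase substrate OMFP at 400 µM final | incubation = 50 min at room temperature | benchmarks = no-enzyme low control, uninhibited high control | medium = Bis-Tris pH 6.0, DTT, detergent | signal = fluorescence intensity of OMFP turnover product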
STEP inh = STEP phosphatase inhibitors, primary screen, biochemical, fluorescence intensity, uHTS. AID 588621, 2011. hit rate 0.25% among 360,000. recombinant STEP, OMFP fluorogenic substrate. inhibition, % at 20 µM. Tyrosine-protein phosphatase non-receptor type 5 (Homo sapiens), P54829;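 active means inhibition at 20 µM, scaled per plate between control wells, above about 37%, limit read from the data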
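System: STEP (striatal-enriched tyrosine phosphatase) enzyme, cell-free; medium: Bis-Tris pH 6.0 buffer with DTT, detergent; dosing: 20 µM, 1% DMSO; times: reaction 20 min, ambient temperature; detection: fluorescence, 480/540 nm; read-out basis: normalized % inhibition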
PP1 counter = PP1-alpha phosphatase inhibitors, primary screen, counter-screen for PP5 inhibitor project, biochemical, fluorescence, OMFP substrate, single point; purified PP1alpha; Serine/threonine-protein phosphatase PP1-alpha catalytic subunit (Homo sapiens), P62136; AID 2235, 2010; inhibition, % at 6.7 µM; hit rate 0.9% among 320,000;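 active means inhibition above the mean inhibition of all tested compounds plus 3 SD, computed separately for each screening campaign, cut at about 15% in these data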
Target sequence (P62136 whole entry, looked up): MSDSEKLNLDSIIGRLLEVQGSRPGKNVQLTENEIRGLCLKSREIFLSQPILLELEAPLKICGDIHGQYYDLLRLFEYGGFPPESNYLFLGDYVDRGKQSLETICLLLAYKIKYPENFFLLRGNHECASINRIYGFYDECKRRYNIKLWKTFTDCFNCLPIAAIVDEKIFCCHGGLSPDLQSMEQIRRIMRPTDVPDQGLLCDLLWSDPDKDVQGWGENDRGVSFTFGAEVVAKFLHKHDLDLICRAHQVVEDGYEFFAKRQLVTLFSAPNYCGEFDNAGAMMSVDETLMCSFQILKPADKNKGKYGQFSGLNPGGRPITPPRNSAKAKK
PP5 primary = PP5 phosphatase inhibitors, primary screen, biochemical, fluorescence; Serine/threonine-protein phosphatase 5 (Homo sapiens), P53041; purified PP5c, OMFP substrate fluorescence; inhibition, % at 6.7 µM; hit rate 0.18% among 320,000; AID 1987, 2009;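 active means inhibition above the campaign's mean inhibition across all tested compounds plus 3 SD, cut at about 9.5% in these data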
Scp-1 inhibitor = Scp-1 phosphatase inhibitors, primary screen, biochemical, colorimetric, uHTS. Carboxy-terminal domain RNA polymerase II polypeptide A small phosphatase 1 (Homo …. Recombinant Scp1, phosphopeptide, malachite green phosphate absorbance. inhibition, % at 20 µM. hit rate 0.88% among 340,000. AID 493091, 2011;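 active means inhibition above about 50% at 20 µM, limit read from the data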
Target sequence (Q9GZU7 76-261 limits assumed): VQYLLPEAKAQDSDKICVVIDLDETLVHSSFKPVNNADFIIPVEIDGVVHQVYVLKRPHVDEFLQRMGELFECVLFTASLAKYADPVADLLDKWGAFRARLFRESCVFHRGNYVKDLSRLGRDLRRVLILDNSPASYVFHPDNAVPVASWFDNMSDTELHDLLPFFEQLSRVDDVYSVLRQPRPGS
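Test system: SCP-1 catalytic domain; Buffer or medium: Acidic Tris acetate buffer with magnesium and detergent; Also added: Phosphorylated 17-residue peptide substrate; Compound: single 20 µM dose, 1% DMSO; Schedule: enzyme reaction 45 min at room temperature, colour 5 min, stabilisation 30 min; Signal: Phosphate-binding colour reagent, absorbance read at 630 nm.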
Scp1 confirm = Scp-1 phosphatase inhibitors, retest, confirmation, biochemical, colorimetric, single concentration | shares compounds with Scp-1 inhibitor | AID 540281, 2011 | recombinant SCP-1 catalytic domain, phosphate release, malachite green absorbance | inhibition, % at 20 µM | hit rate 61% among 2,500
Scp-1 MG ctr = colorimetric readout interference by compounds, confirmation, artefact control for Scp-1 inhibitor project, biochemical, single concentration; shares compounds with Scp-1 inhibitor; 2,500 tested, under 10 active; Colorimetric interference counterscreen, malachite green absorbance 630 nm; apparent inhibition (interference), % at 20 µM;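 further: compounds added after enzyme reaction finished so only phosphate colour detection is probed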
Scp1 DSF = Scp-1 binding by thermal shift, confirmation, orthogonal assay for Scp-1 inhibitor project, biophysical, differential scanning fluorimetry | AID 540329, 2011 | hit rate 25% among 1,500 | shares compounds with Scp-1 inhibitor | thermal shift relative to vanadate control, % at 40 µM | Recombinant SCP1, Sypro Orange thermal shift Tm;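 active means substances whose mean melting-temperature shift, as a percentage of the reference inhibitor's shift, reaches about 5.3%, limit read from the data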
Large screens that a line does not name were inactive (follow-up assays come after a bar, where shown). Only some compounds are listed: those with a hit (about 1.9% of all), similar ones and a draw of the others.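 How the source made its calls, unless noted: active means inhibition of at least 30% at 20 µM; inactive means the rest.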

COc1ccc(C(CNC(=O)c2cc3ccccc3o2)N2CCCCC2)cc1 (stereo not drawn)	none
Cc1sc2nc(SCC(=O)Nc3ccc(S(N)(=O)=O)cc3)[nH]c(=O)c2c1C	none
O=C(NCCCCc1ccccc1)c1cc([N+](=O)[O-])cc([N+](=O)[O-])c1	none
O=C(Nc1ccc(Cl)cc1)OCc1cn(-c2ccc(Cl)cc2)nn1	Scp-1 inhibitor 84 | Scp1 confirm inactive | Scp-1 MG ctr inactive
CCn1c(/C=C/Nc2ccccc2)[n+](CC)c2ccc(Cl)cc21	none
COc1ccc(/C=C2\SC(=S)N(CCC(=O)Nc3ccc(C(=O)O)cc3)C2=O)cc1	LMPTP inh 89.9, STEP inh 94.9, Scp-1 inhibitor 86.7 | Scp1 confirm 68.9 | Scp-1 MG ctr inactive | Scp1 DSF 20.8
C[N+]1(CCOc2ccc([N+](=O)[O-])cc2)CCOCC1	Scp-1 inhibitor 105.5 | Scp1 confirm 84.6 | Scp-1 MG ctr inactive | Scp1 DSF inactive
NC(=O)c1ccc(Cn2c(C(=O)c3cc(Cl)c(N)c(Cl)c3)c3ccccc3[n+]2[O-])cc1	none
O=C(CSc1nnc(-c2ccco2)o1)NC1CCCCC1	none
CCN(CCNC(=O)C1CC(=O)N(CCc2ccccc2)C1)c1ccccc1 (stereo not drawn)	none | Scp1 confirm inactive | Scp-1 MG ctr inactive
Cc1ccc(/C=N/N2C(=O)C3C(C2=O)C2C=CC3C23CC3)o1 (stereo not drawn)	none
O=C(CSc1cccc[n+]1[O-])Nc1cc2c(cc1Cl)C(=O)c1ccccc1C2=O	LMPTP inh 50, STEP inh 49, Scp-1 inhibitor 85 | Scp1 confirm inactive | Scp-1 MG ctr inactive
Cc1cccc(Nc2n[nH]c(=S)s2)c1C	Scp-1 inhibitor 60 | Scp1 confirm inactive | Scp-1 MG ctr inactive
COc1cc(/C=N/N=C2/NC(=O)C(CC(=O)O)S2)ccc1OCc1ccc(Cl)cc1 (stereo not drawn)	Scp-1 inhibitor 59 | Scp1 confirm 70 | Scp-1 MG ctr inactive | Scp1 DSF inactive
O=C(O)/C(=C\c1ccc(Cl)c([N+](=O)[O-])c1)c1ccc(S(=O)(=O)N2CCCCC2)s1	none
O=C(COc1ccc(S(=O)(=O)N2CCOCC2)cc1)NCCCn1ccnc1	none
Cc1nnn(-c2nonc2N)c1C(=O)N/N=C/c1cccc2ccccc12	none
CC(C)S(=O)(=O)C1=NSC2=NC(=O)/C(=C\c3ccc(-c4cccc(C(=O)O)c4)o3)C(=N)N21	Scp-1 inhibitor 65 (no result: PP1 counter, PP5 primary) | Scp1 confirm 68 | Scp-1 MG ctr inactive | Scp1 DSF inactive
CN1CCN(c2cccc3c2S(=O)(=O)N[C@H](Cc2ccccc2)CO3)CC1	none (no result: STEP inh, PP1 counter, PP5 primary, Scp-1 inhibitor)
O=C(CCCCCN1C(=O)c2ccccc2C1=O)Nc1ccc(C(=O)O)cc1	none
O=C(CSc1nc2[nH]c(=O)cc(O)c2s1)Nc1cccc(Br)c1	none
O=C(O)c1cc(-c2ccco2)nc2cc3ccccc3cc12	Scp-1 inhibitor 91 | Scp1 confirm 34 | Scp-1 MG ctr inactive | Scp1 DSF inactive
O=C(CCN1C(=O)/C(=C/c2ccc(F)cc2)SC1=S)Nc1cc([N+](=O)[O-])ccc1O	Scp-1 inhibitor 64.0 | Scp1 confirm 50.1 | Scp-1 MG ctr inactive | Scp1 DSF 7.2
COc1cc(/C=C/c2cccc[n+]2C)ccc1OCC(=O)Nc1ccccc1C	Scp-1 inhibitor 52 | Scp1 confirm inactive | Scp-1 MG ctr inactive
COCCNC(=S)N(CCCO)Cc1cc2cc3c(cc2[nH]c1=O)OCO3	none (no result: PP1 counter, PP5 primary, Scp-1 inhibitor)
C[C@@H](NC(=O)Cn1ccc(N)nc1=O)c1cccc2ccccc12	none | Scp1 confirm inactive | Scp-1 MG ctr inactive
COc1ccc(OCc2nnc(SCC(=O)Nc3ccc(C)cc3)o2)cc1	none
COc1ccc(N2CC(C(=O)Nc3nc4ccccc4s3)CC2=O)cc1 (stereo not drawn)	none | Scp1 confirm inactive | Scp-1 MG ctr inactive
CCn1c(SCc2ccc(C)cc2)nnc1-c1cnccn1	none
Cc1ccc(S(=O)(=O)Nc2cccc3c2O[C@H](CN(C)Cc2ccc(-c4ccccc4)cc2)[C@@H](C)CN([C@H](C)CO)C3=O)cc1	none (no result: PP1 counter, PP5 primary)
CCc1ccccc1N/C(=N\S(=O)(=O)c1ccccc1)C(F)(F)F	none
CCCCn1c(N)c(-c2nc3ccccc3s2)c2c([N+](=O)[O-])nn(C)c(=O)c21	none
CCCCN(C(=O)c1ccc(Cl)c(S(=O)(=O)N2CCOCC2)c1)c1c(N)n(CCC)c(=O)[nH]c1=O	Scp-1 inhibitor 58 | Scp1 confirm inactive | Scp-1 MG ctr inactive
CC(C)CCN1CC(C(=O)NCCC2=CCCCC2)CC1=O (stereo not drawn)	none | Scp1 confirm inactive | Scp-1 MG ctr inactive
CCC/C(=N\NC(=O)CNC(=O)/C=C/c1ccco1)c1ccccc1	none
Cc1nc(SCC(=O)N2CCOCC2)c2ccsc2n1	none
COc1ccc(CCNC(=O)c2cc(-c3ccco3)nc3ccccc23)cc1	Scp-1 inhibitor 87 (no result: LMPTP inh, STEP inh) | Scp1 confirm 73 | Scp-1 MG ctr inactive | Scp1 DSF inactive
Cc1cccc(C)c1NC(=O)CN(C)C(=O)c1cccc(-n2cccc2)c1	Scp-1 inhibitor 67.6 | Scp1 confirm 46.1 | Scp-1 MG ctr inactive | Scp1 DSF inactive
